In ChEMBL document CHEMBL4376891, “Benzenesulfonamide Derivatives as Calcium/Calmodulin-Dependent Protein Kinase Inhibitors and Antiviral Agents against Dengue and Zika Virus Infections” (J Med Chem, 2020):
Calls of active or inactive are those of the source. The rule behind the calls is not given here.

Columns and labels:
[1] = Cytotoxicity against human BE(2)-C cells assessed as cell proliferation at 6.25 uM incubated overnight by XTT assay relative to control; assay type: cell-based; conditions: read-out: Activity
dengue virus type 2 [2] = experiment: Antiviral activity against eGFP-fused Dengue virus 2 infected in human BE(2)-C cells assessed as viral infection level by measuring intensity of eGFP emission from infected cells at 3.13 uM incubated for 24 hrs relative to control; assay type: functional
Method in brief: (§1)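 BE(2)C cells, in RPMI 1640 with 10% FBS, were infected with DENV-2-eGFP reporter virus (MOI 1) for 24 h with or without compound, using DMSO as solvent control. Cells were fixed in 4% paraformaldehyde and stained with Hoechst, then imaged by high-content analysis. eGFP intensity per cell number is given as % of solvent control. Values are means of 3 experiments.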

dengue virus type 2 [3] = experiment: Antiviral activity against eGFP-fused Dengue virus 2 infected in human BE(2)-C cells assessed as viral infection level by measuring intensity of eGFP emission from infected cells at 1.56 uM incubated for 24 hrs relative to control; assay type: functional; method in brief: as §1
[4] = molecular target: Calcium/calmodulin-dependent protein kinase type II subunit alpha (Homo sapiens, UniProt Q9UQM7); experiment: Inhibition of human CaMKIIalpha using calmodulin and syntide-2 incubated for 15 mins by ELISA
Calcium/calmodulin-dependent protein kinase type II subunit alpha, sequence (Q9UQM7 whole entry): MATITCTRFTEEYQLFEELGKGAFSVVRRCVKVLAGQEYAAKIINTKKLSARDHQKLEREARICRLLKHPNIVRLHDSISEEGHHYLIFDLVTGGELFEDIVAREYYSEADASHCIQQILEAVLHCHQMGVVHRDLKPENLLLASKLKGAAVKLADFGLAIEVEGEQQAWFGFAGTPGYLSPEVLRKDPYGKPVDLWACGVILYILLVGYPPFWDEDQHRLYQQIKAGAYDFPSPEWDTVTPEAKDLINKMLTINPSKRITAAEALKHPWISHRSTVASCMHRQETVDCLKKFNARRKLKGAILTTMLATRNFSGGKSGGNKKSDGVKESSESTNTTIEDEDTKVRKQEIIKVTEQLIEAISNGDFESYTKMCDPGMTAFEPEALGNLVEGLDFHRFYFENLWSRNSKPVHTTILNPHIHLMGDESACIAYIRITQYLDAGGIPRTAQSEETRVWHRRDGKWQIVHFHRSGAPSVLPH

## COc1ccc(S(=O)(=O)N(CCO)c2ccccc2CN(C)C/C=C/c2ccc(Cl)cc2)cc1
[1]
  viability at 6.25 µM: 84.3%
Dengue virus type 2 [2]
  Activity: 14.5%
Dengue virus type 2 [3]
  Activity: 30.5%

## O=C(CCCN(c1ccccc1)S(=O)(=O)c1ccc(OC(F)(F)F)cc1)C1CCCC1
[1]
  viability at 6.25 µM: 92.4%
Dengue virus type 2 [2]
  Activity: 118.2%
Dengue virus type 2 [3]
  Activity: 102.6%

## COc1ccc(S(=O)(=O)N(CCCC(=O)C2CCCCC2)c2ccccc2)cc1
[1]
  viability at 6.25 µM: 107%
Dengue virus type 2 [2]
  Activity: 63.3%
Dengue virus type 2 [3]
  Activity: 68.9%

## COc1ccc(S(=O)(=O)N(CCCC(=O)C2CCCCCC2)c2ccc(C3CCCCC3)cc2)cc1
Dengue virus type 2 [2]
  Activity: 13.8%
Dengue virus type 2 [3]
  Activity: 36.1%

## COc1ccc(S(=O)(=O)N(CCCC(=O)C2CCCCCC2)C2CCCCC2)cc1
[1]
  viability at 6.25 µM: 97.5%
Dengue virus type 2 [2]
  Activity: 65.7%
Dengue virus type 2 [3]
  Activity: 85.7%

## CN([C@@H](Cc1ccc(OS(=O)(=O)c2cccc3cnccc23)cc1)C(=O)N1CCN(c2ccccc2)CC1)S(=O)(=O)c1cccc2cnccc12
[4]
  IC50: 1030 nM
[1]
  viability at 6.25 µM: 65.7%
Dengue virus type 2 [2]
  Activity: 22.3%
Dengue virus type 2 [3]
  Activity: 33.5%

## Cc1ccc(S(=O)(=O)N(CCCC(=O)C2CCCCCC2)c2ccccc2)cc1
[1]
  viability at 6.25 µM: 99.5%
Dengue virus type 2 [2]
  Activity: 76.9%
Dengue virus type 2 [3]
  Activity: 93.9%

## COc1ccc(S(=O)(=O)N(CCCC(=O)C2C3CC4CC(C3)CC2C4)c2ccccc2)cc1 (configuration not stated)
[1]
  viability at 6.25 µM: 96.7%
Dengue virus type 2 [2]
  Activity: 51.1%
Dengue virus type 2 [3]
  Activity: 57.3%

## COc1ccc(S(=O)(=O)N(CCCC(=O)c2ccc(F)cc2)c2ccccc2)cc1
[1]
  viability at 6.25 µM: 56.1%
Dengue virus type 2 [2]
  Activity: 39.3%
Dengue virus type 2 [3]
  Activity: 55.9%

## COc1ccc(S(=O)(=O)NCCCC(=O)c2ccc(F)cc2)cc1
[4]
  inhibition: Active
[1]
  viability at 6.25 µM: 106%
Dengue virus type 2 [2]
  Activity: 122.6%
Dengue virus type 2 [3]
  Activity: 110.1%

## COc1ccc(S(=O)(=O)N(C)CCCC(=O)c2ccc(F)cc2)cc1
[1]
  viability at 6.25 µM: 106%
Dengue virus type 2 [2]
  Activity: 100.9%
Dengue virus type 2 [3]
  Activity: 100%

## COc1ccc(S(=O)(=O)N(CCCC(=O)C2CCC2)c2ccccc2)cc1
[1]
  viability at 6.25 µM: 93.9%
Dengue virus type 2 [2]
  Activity: 33%
Dengue virus type 2 [3]
  Activity: 42.8%

## O=C(CCCN(c1ccccc1)S(=O)(=O)c1ccc(Oc2ccccc2)cc1)C1CCCCCC1
[1]
  viability at 6.25 µM: 95.5%
Dengue virus type 2 [2]
  Activity: 73.4%
Dengue virus type 2 [3]
  Activity: 74.7%

## COc1ccc(S(=O)(=O)N(CCCC(=O)C2CCCCCC2)c2ccc3c(c2)CCCC3)cc1
[1]
  viability at 6.25 µM: 104%
Dengue virus type 2 [2]
  Activity: 21.5%
Dengue virus type 2 [3]
  Activity: 87.2%

## COc1ccc(S(=O)(=O)N(CCCC(=O)C2CCCC2)c2ccccc2)cc1
Dengue virus type 2 [2]
  Activity: 25.1%
Dengue virus type 2 [3]
  Activity: 34.6%

## COc1ccc(S(=O)(=O)N(CCCC(O)c2ccc(F)cc2)c2ccccc2)cc1 (configuration not stated)
[4]
  inhibition: Active
[1]
  viability at 6.25 µM: 76.3%
Dengue virus type 2 [2]
  Activity: 48.5%
Dengue virus type 2 [3]
  Activity: 59.4%

## COc1ccc(S(=O)(=O)N(CCCC(C)=O)c2ccccc2)cc1
[1]
  viability at 6.25 µM: 106%
Dengue virus type 2 [2]
  Activity: 100.8%
Dengue virus type 2 [3]
  Activity: 92.8%
